# Screens (PubChem BioAssay)
# M5 antag = antagonists of human muscarinic M5 receptor (CHRM5); CHO-hM5 cells, Fluo-8 calcium fluorescence, ACh EC80; P08912; inhibition, % at 3 µM; actives 0.59% (n = 360,000); AID 624040;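 active = inhibition above a per-plate cutoff, the mean of that plate's test compounds plus 3 SD, cut at about 27% in these data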;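 also: 0% = acetylcholine EC80 with DMSO and 100% = DMSO without agonist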
# M4 PAM = potentiates acetylcholine response at human M4 receptor | AID 624126 | activation, % at 3 µM | CHO-K1 hM4/Gqi5, Fluo-8 calcium fluorescence, ACh EC20; 0% = ACh EC20, 100% = maximal ACh | P08173 | actives 0.4% (n = 360,000);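 active = activation above its plate's cutoff, the mean activation of sample wells plus 3 SD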
# Target sequence (P08173 whole entry, looked up): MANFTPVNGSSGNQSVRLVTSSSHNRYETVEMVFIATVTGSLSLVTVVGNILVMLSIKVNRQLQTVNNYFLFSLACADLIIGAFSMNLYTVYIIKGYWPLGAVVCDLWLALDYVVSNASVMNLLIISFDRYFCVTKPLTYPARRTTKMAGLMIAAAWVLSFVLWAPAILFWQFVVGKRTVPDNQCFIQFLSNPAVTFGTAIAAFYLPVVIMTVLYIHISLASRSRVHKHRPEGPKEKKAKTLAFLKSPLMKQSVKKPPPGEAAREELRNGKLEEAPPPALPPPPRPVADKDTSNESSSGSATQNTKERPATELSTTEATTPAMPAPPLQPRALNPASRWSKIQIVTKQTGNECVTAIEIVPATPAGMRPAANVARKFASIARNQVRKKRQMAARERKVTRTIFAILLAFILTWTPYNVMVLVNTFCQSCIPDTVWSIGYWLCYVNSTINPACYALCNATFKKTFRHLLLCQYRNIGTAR
# M5 PAM = positive allosteric modulators of human muscarinic M5 receptor; activation, % at 3 µM; actives 0.3% (n = 360,000); AID 624038; CHO-K1 hM5, Fluo-8 calcium, ACh EC20 PAM; 0% = ACh EC20, 100% = ACh EC100;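 active = activation above the run cutoff, the mean activation of all test compounds plus 3 SD, cut at about 18% in these data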
#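 system = human M5 receptor in CHO-K1 cells | reagent = EC20 acetylcholine as agonist stimulus | compound dosing = single-point, 3 µM nominal | incubation = Fluo-8 loading 80 min at 37 °C plus 30 min room temperature | detection = Fluo-8 calcium dye fluorescence, kinetic read | benchmarks = low control EC20 acetylcholine (0%), high control EC100 acetylcholine (100%)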
# M4 antag = blocks acetylcholine activation of human M4 receptor | CHO-hM4 cells, ACh EC80, Fluo-8 calcium fluorescence | AID 624125 | actives 0.73% (n = 360,000) | inhibition, % at 3 µM | P08173;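 active = inhibition above its plate's cutoff, the mean inhibition of sample wells plus 3 SD, cut at about 27% in these data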;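 also: 0% = acetylcholine EC80 with DMSO and 100% = DMSO without agonist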
# CHRM4 agonist = agonists of human muscarinic M4 receptor (CHRM4); P08173; activation, % at 3 µM; CHO-K1 hM4/Gqi5, Fluo-8 calcium fluorescence; vehicle 0%, full acetylcholine response 100%; actives 0.14% (n = 360,000);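 active = activation above the run mean over all test wells plus 3 SD, cut at about 32% in these data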;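 also: peak over basal fluorescence ratio per well then scaled between controls; 0% = DMSO wells and 100% = acetylcholine at EC100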
# M5 ag = CHRM5 agonism in calcium assay; CHO-K1 hM5 cells, Fluo-8 calcium fluorescence; 0% DMSO wells, 100% maximal acetylcholine response; activation, % at 3 µM; actives 0.19% (n = 360,000); AID 624037;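 active = activation above the run's mean over test compounds plus 3 SD, cut at about 23% in these data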;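 also: signal is peak over basal fluorescence ratio across the kinetic read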
# Active calls of the source: *. In the library only some 1.8% were active in any assay of this set; here they are far more common.
SMILES,M5 antag,M4 PAM,M5 PAM,M4 antag,CHRM4 agonist,M5 ag
NC(=O)COc1ccc(S(=O)(=O)N2CCCC2)cc1,0,7,0,0,0,1
CCN(CC(=O)Nc1c(F)cccc1F)C(=O)c1ccc(-n2cncn2)c([N+](=O)[O-])c1,0,-6,1,35*,0,4
CC1CCN(S(=O)(=O)c2ccc(N=NC3=C(O)CC(C)(C)CC3=O)cc2)CC1,2,6,-3,-11,1,-3
O=C(CCN1CCCCO1)N1CCCC(N2CCN(c3ccc(F)cc3)CC2)C1 (configuration not stated),-3,8,4,-1,1,-3
COc1cc(NC(=O)c2cc(Cl)nnc2Cl)cc(OC)c1OC,0,-2,0,0,1,0
COc1ccc(CCNC(=O)C2CC=CCC2C(=O)O)cc1 (configuration not stated),4,-1,2,2,1,-6
Cn1c(N)c(N2CCCCC2)c(=O)n(CC(=O)Nc2ccc(Cl)c(Cl)c2)c1=O,-4,24,19*,3,0,6
O=C(COC(=O)CCC(=O)c1cccs1)Nc1cccc(S(=O)(=O)N2CCOCC2)c1,-5,-1,-2,-6,4,-2
O=C(Nc1ccccc1C(=O)O)c1cc(S(=O)(=O)N2CCOCC2)c(Br)s1,-13,16*,18*,-8,-1,1
CC1Cc2cc(S(=O)(=O)NCCC(=O)N(C)Cc3ccccc3)ccc2N1C(=O)C1CC1 (configuration not stated),8,2,-5,-1,9,3
O=c1[nH]ccc2c(O)cccc12,7,4,-16,-2,0,32*
O=C1C(=C2CCc3ccccc32)Cc2ccccc21,-1,0,-2,5,0,-2
O=C(CC1SCCNC1=O)Nc1cccc(C(F)(F)F)c1 (configuration not stated),-2,32*,2,-5,3,0
CCOC(=O)C1CCCN(CC(=O)c2ccc(F)cc2)C1 (configuration not stated),18,-12,-22,2,15,27*
Cc1ccc(C)c(N2CCN(S(=O)(=O)c3ccc4c(c3)NC(=O)CO4)CC2)c1,-7,-9,2,-19,-1,-3
C=CC#CC1(O)CC(C)N(C)CC1C (configuration not stated),-2,-6,5,3,-1,-7
CC1Oc2ccccc2N(CC(=O)NCc2ccccc2)C1=O (configuration not stated),9,23*,2,-11,4,0
COc1ccc(C(=O)N/C(=C\c2ccccc2)C(=O)N2CCOCC2)cc1,-6,19*,-4,-10,2,-1
CN(Cc1cnn(C)c1)C(=O)CC1C(=O)NCCN1Cc1cccc(Oc2ccccc2)c1 (configuration not stated),32*,0,-14,4,4,-6
CCOC(=O)N1CCN(C(=O)CSCC(=O)Nc2nc(-c3ccc(OC)cc3)cs2)CC1,3,-6,-1,6,5,6
Nc1ccc2ccc(O)cc2c1,1,6,5,0,3,4
CC1C(=O)NN=C1C(=O)N/N=C\c1ccc(O)cc1O (configuration not stated),-6,29*,5,-34,1,-3
COc1ccccc1C#Cc1cnc2c(c1)C(=O)N([C@H](C)CO)C[C@H](C)[C@@H](CN(C)S(=O)(=O)c1cn(C)cn1)O2,15,-2,-5,-6,8,1
Cc1ncc(CN2CCCC(C(=O)Nc3ccc(-c4cccc(F)c4)cc3)C2)n1C (configuration not stated),7,-16,-15,33*,7,-7
Cc1ccc(S(=O)(=O)c2nnn3c2nc(NC2CCN(Cc4ccccc4)CC2)c2ccccc23)cc1C,-2,-12,-3,43*,3,-6
SMILES,M5 antag,M4 PAM,M5 PAM,M4 antag,CHRM4 agonist,M5 ag
CCc1ccc(N(C(=O)c2snc(C(N)=O)c2N)C(C(=O)NC2CCCC2)c2ccncc2)cc1 (configuration not stated),7,-5,-9,3,8,1
CC(=O)N1C(=O)NC2=C(C(=O)CCC2)C1c1cccc([N+](=O)[O-])c1 (configuration not stated),4,-2,1,5,0,-3
COc1ccccc1NC1CCCCC1NS(=O)(=O)c1ccccc1 (configuration not stated),16,-4,-7,3,9,-4
COc1ccc(C)cc1S(=O)(=O)N1CCN(C(=O)c2ncoc2-c2ccc(C)cc2)CC1,11,-4,-8,0,9,-5
CC(C)(C)c1ccc(OCCC(=O)OCC(=O)N2c3ccccc3NC(=O)C2(C)C)cc1,36*,-13,-35,59*,24,3
OCc1ccnc2c(O)cccc12,1,7,22*,1,1,0
O=[N+]([O-])c1ccc(SCc2ccncc2)nc1,-1,7,4,-9,0,-5
c1ccc(C2(CN3CCNC[C@H]3Cc3cccc4ccccc34)CC2)cc1,9,29*,7,10,6,-3
CCOC(=O)c1cc(-c2ccccc2)nn1CCC#N,3,4,4,-4,0,2
COc1ccc(N2CCN(C(=S)Nc3ccccc3)CC2)cc1,10,-3,-3,-3,1,1
CC(NC(=O)Cn1c(=O)[nH]c2ccsc2c1=O)C12CC3CC(CC(C3)C1)C2 (configuration not stated),-3,19*,1,0,1,1
O=C(COC(=O)c1ccc(Cl)nc1)NC1CCCCCC1,2,26*,0,-1,0,0
CC1CN(C(=O)C2(C)CC2(Cl)Cl)CC(C)O1 (configuration not stated),6,6,-7,-5,0,-2
COc1cc(C2C=C(C34CC5CC(CC(C5)C3)C4)NC(=S)N2)cc(OC)c1OC (configuration not stated),7,-12,-14,19,-2,-7
CCC(=O)N1CCC1(C)C(=O)Nc1nccs1 (configuration not stated),-7,-4,-1,-8,0,0
COc1cccc(CNc2nc(NCC3CC3)nc3ccsc23)c1,31*,-13,-16,8,21,4
CCN(CC(=O)NCc1cccs1)C(=O)/C=C/c1cc(Br)ccc1OC(F)F,8,15,-1,-21,4,-4
Cc1c(C(=O)NCc2ccc3c(c2)OCCO3)sc(=O)n1Cc1ccccc1F,0,2,-5,-21,14,3
O=C(c1cccc(Cl)c1)C1CCCN(Cc2ccc(N3CCNC3=O)cc2)C1 (configuration not stated),8,-24,-16,29*,1,-16
